Compound activity from PubChem.
In the library only some 3.8% were active in any assay of this set; here they are far more common.
ARNT-TACC3 inh – disrupts binding between human ARNT and TACC3. Q9Y6A5. AlphaScreen His-ARNT PAS-B/GST-TACC3 binding, luminescence; TACC3 fragment carries E629A point mutation. inhibition, % at 9.99 µM. 390,000 tested, 0.66% active;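 active = mean inhibition of replicates at least 50% and at least half of replicates each reaching 50%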
SIRT5 inh – sirtuin-5 (human) deacylase inhibition; Q9NXA8; 330,000 tested, 1.1% active; inhibition, % at 15 µM; AID 652115; Purified SirT5, succinyl-peptide AMC, trypsin-coupled fluorescence; in the data active = inhibition above about 15%
Target sequence (Q9NXA8 whole entry, looked up): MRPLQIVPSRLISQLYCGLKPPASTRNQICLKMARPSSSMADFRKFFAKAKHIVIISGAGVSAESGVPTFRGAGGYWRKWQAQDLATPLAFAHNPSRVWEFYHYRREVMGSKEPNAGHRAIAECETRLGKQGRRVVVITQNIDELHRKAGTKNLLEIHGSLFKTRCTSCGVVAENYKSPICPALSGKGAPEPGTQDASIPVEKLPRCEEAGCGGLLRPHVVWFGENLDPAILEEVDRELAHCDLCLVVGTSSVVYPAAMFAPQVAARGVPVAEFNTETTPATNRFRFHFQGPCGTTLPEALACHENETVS
FGF22 binding – binders of recombinant human FGF22 by thermal shift | activity (Tm shift, normalised), % at 9.99 µM | SYPRO orange fluorescence; percent of sucrose octasulfate shift, DMSO zero | Q9HCT0 | 340,000 tested, 1.5% active;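 active = mean Tm shift, scaled 0 neutral to 100 positive control, at about 1.3% or above, every replicate too, limit read from the data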
Target sequence (Q9HCT0 whole entry, looked up): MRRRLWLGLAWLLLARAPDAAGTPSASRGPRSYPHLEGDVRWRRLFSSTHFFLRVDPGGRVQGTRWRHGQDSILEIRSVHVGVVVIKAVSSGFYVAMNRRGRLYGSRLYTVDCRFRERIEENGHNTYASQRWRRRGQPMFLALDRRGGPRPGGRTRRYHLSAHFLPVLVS
FN deposit inh – fibronectin deposition inhibition | AID 743247 | inhibition, % at 12.6 µM | AH1F fibroblasts, Alexa488-fibronectin deposition fluorescence, overnight | 350,000 tested, 0.086% active;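 active = mean inhibition across replicates of 30% or more, regardless of how many single replicates reach that level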
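Measured by – fluorescence 485/525 nm · System – AH1F fibroblast monolayer, labelled fibronectin deposition · Amount – 10000 cells per well · Buffer or medium – serum-reduced DMEM (2% serum) · Doses – single dose, pinned · Also added – fluorescent fibronectin at 24 nM final · Schedule – 1 h cell attachment, overnight exposure to compound and label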
DENV2 CPE – DENV2-induced cell death inhibition | DENV2-infected cells, cytopathic effect rescue, plate reader | CPE inhibition, % at 9.99 µM | 350,000 tested, 1.7% active; in the data active = CPE inhibition above about 20%, passing the limit was not always enough; tested in BHK-21 cells
XiGFP reactiv – reactivates the inactive X chromosome in mouse fibroblasts; XiGFP mouse fibroblasts, % GFP-positive cells imaging, 3 d; cells co-treated with 5-aza-dC sensitizer; scaled so ellipticine positive control = 100%; activation, % at 7.58 µM; 360,000 tested, 0.055% active;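 active = mean normalized replicate activation at least 10% and every replicate at or above 10%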
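Schedule: 3 d treatment, 15 min room-temperature fixation; system: 68-5-11 XiGFP fibroblast line; buffer or medium: DMEM plus 5-aza-dC sensitizer; control set: ellipticine 6 µM positive control; compound: one concentration, pinned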
Numbers stand for hits; – = inactive; ? = inconclusive; · = not tested or not shown; ! = not confirmed by another sample.

SMILES	ARNT-TACC3 inh	SIRT5 inh	FGF22 binding	FN deposit inh	DENV2 CPE	XiGFP reactiv
Cc1cccc(NC(=O)CCC(=O)N/N=C/c2ccc(O)cc2O)c1	60	–	–	–	–	–
N#Cc1ccc(-c2ccc(C3[C@H]4CNC[C@@H]3N4C(=O)NC3CCCCC3)cc2)cc1 (stereo not given in full)	·	·	–	–	23.0	–
O=C(N[C@H]1CC[C@@H](CCn2cc(C3CCCC3)nn2)O[C@H]1CO)c1cccnc1	·	–	·	–	–	–
COCC#Cc1ccc([C@@H]2[C@H](CO)N3CCCCN(S(=O)(=O)c4ccccc4F)C[C@@H]23)cc1	–	–	–	·	–	–
O=C(O)Cc1c[nH]c2cccc(O)c12	–	33	–	·	–	·
CCOC(=O)CN1CC23C=CC(O2)C(C(=O)NC2CCCCCC2)C3C1=O (stereo not given)	–	–	–	–	–	–
C/C=C/c1ccccc1[C@@H]1[C@H](C#N)N(S(=O)(=O)c2cccc(F)c2)[C@H]1CO	·	–	–	–	–	–
COc1ccccc1C#Cc1cnc2c(c1)C(=O)N([C@H](C)CO)C[C@@H](C)[C@@H](CN(C)C(=O)CN(C)C)O2	–	–	–	·	–	–
O=C(Cn1c(NCCO)nc2ccccc21)NCC1CCCO1 (stereo not given)	–	–	43	–	–	–
O=S(=O)(Nc1ccc(Cl)cc1)c1cccc2cccnc12	37.8	–	–	–	–	–
O=C(COC(=O)c1ccc([N+](=O)[O-])s1)Nc1ccccc1	–	·	·	·	·	·
Fc1ccc(COc2cccc3cccnc23)cc1	·	–	–	–	–	–
C[C@H]1CN([C@@H](C)CO)S(=O)(=O)c2ccc(C3=CCCCC3)cc2O[C@@H]1CN(C)C(=O)CN(C)C	–	–	–	–	–	–
CCCCN1CC(=O)N2[C@H](c3ccc(OC)cc3)[C@@H]3C(=O)N(CC)C(=O)[C@@H]3[C@]2(Cc2ccccc2)C1=O	–	27	–	–	–	–
CC(C)NC(=O)NCC[C@@H]1CC[C@H](NS(=O)(=O)c2ccccc2)[C@@H](CO)O1	·	–	·	·	–	–
COc1cc(-c2cc(-c3ccc(F)cc3)nc(N)c2C#N)ccc1O	–	–	43.1	–	–	–
CC(=O)N1[C@@H]2c3ccc(-c4ccccc4)c(=O)n3C[C@H]1[C@H](CO)[C@H]2C(=O)NC1Cc2ccccc2C1	·	·	·	·	·	–
O=C(c1ccccn1)N1CC[C@@H]2[C@@H](CO)Nc3ccc(-c4ccccc4F)cc3[C@@H]21	–	·	–	–	21	–
Cn1cc(/C=C/c2cc[n+](C)cc2)c2cc(Cl)ccc21	–	–	–	–	–	48.6
CNC(=O)C[C@H]1CC[C@@H]2[C@H](COc3ccc(NC(=O)c4cscn4)cc3C(=O)N2C)O1	–	·	–	–	29.3	–
O=C(NCc1ccc(F)cc1)C1CC(=O)N(C2CCCCC2)C1 (stereo not given)	–	31	–	–	–	–
C/C(N)=C(/C#N)C(=O)COC(=O)CNS(=O)(=O)c1c(F)cccc1F	–	–	43	–	–	–
CC(C(=O)Nc1ccccc1-c1ccccc1)N1CCN(Cc2ccccc2)CC1 (stereo not given)	–	–	43	–	–	–
C[C@@H]1CCCCO[C@@H](CN(C)Cc2ccc(C(F)(F)F)cc2)[C@H](C)CN([C@@H](C)CO)C(=O)c2cc(NS(=O)(=O)c3cccs3)ccc2O1	–	19	–	·	?	–
COC(c1ccccc1)c1nnc(CCC(=O)NCCCc2ccccc2)o1 (stereo not given)	–	–	–	–	·	–
SMILES	ARNT-TACC3 inh	SIRT5 inh	FGF22 binding	FN deposit inh	DENV2 CPE	XiGFP reactiv
COc1ccc(CSc2cccc3cccnc23)cc1[N+](=O)[O-]	45.0	–	–	–	–	–
COCC#Cc1ccc([C@@H]2[C@@H](CO)N3C(=O)CN(C(=O)C4CCC4)C[C@@H]23)cc1	·	–	·	–	?	–
Cc1cccc(C(=O)NC(C(=O)Nc2nc(-c3ccccn3)cs2)C(C)C)c1 (stereo not given)	–	–	–	–	·	–
CN(C)CC(=O)N[C@@H]1C=C[C@@H](CC(=O)NCc2ccc(Cl)cc2)O[C@@H]1CO	–	–	–	–	–	–
O=C1C(Cl)=C(Nc2ccccc2)C(=O)c2ccccc21	–	·	–	–	–	–
O=C(NCCc1ccccc1)c1ccccc1NC(=O)C1CCCCC1C(=O)O (stereo not given)	·	–	–	–	44	–
O=c1cnnc(N/N=C/c2c[nH]c3ccccc23)[nH]1	–	–	43	–	–	–
C[C@H]1CN(C)C(=O)Cc2cc(N)ccc2O[C@H]1CN(C)S(C)(=O)=O	·	·	·	–	·	–
O=C(Nc1ccc(F)cc1)N1C[C@H]2[C@@H](c3ccccc31)[C@H](CO)N2C(=O)Cc1ccccc1	–	–	–	·	–	–
Cc1cccnc1Nc1nc(-c2ccc(O)cc2O)cs1	–	·	·	·	·	·
O=C1NC[C@H](Cc2ccccc2)N(CC2CCN(CCCCc3ccccc3)CC2)C1=O	–	–	–	–	35	–
C[C@H](CO)N1C[C@H](C)[C@H](CN(C)S(=O)(=O)c2ccc(Cl)cc2)Oc2ccc(NS(=O)(=O)c3cn(C)cn3)cc2CC1=O	–	–	–	–	–	–
O=C(Nc1ccccc1)N[C@@H]1CC[C@@H](CCn2cc(C3(O)CCCC3)nn2)O[C@@H]1CO	–	–	–	–	–	–
CO[C@H]1CN(C)C(=O)c2cc(NC(=O)Nc3ccc(Cl)c(Cl)c3)ccc2OC[C@@H](C)NC[C@@H]1C	·	–	·	32!	·	–
COc1ccc(N2CCN(C(CNC(=O)c3ccc4c(c3)OCO4)c3ccco3)CC2)cc1 (stereo not given)	–	–	–	–	–	28.6
C[C@H](CO)N1C[C@H](C)[C@H](CN(C)C(=O)Cc2ccncc2)Oc2cc(C#CC3CCCC3)ccc2S1(=O)=O	–	–	–	–	–	–
Cc1cccc(Oc2ncnc(N)c2[N+](=O)[O-])c1C	–	–	–	–	–	–
